Converted amounts (≈) assume the structure as drawn.
Key:
Enterococcus faecium = assay: Antibacterial activity against Enterococcus faecium ATCC 49624 by CLSI method; assay type: functional
Outline: (§1)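 Broth microdilution MIC in liquid medium following CLSI methods, with ATCC strains. Each run was accepted only if comparator antibiotics fell within their recommended quality-control ranges for the appropriate ATCC strain.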

Rattus norvegicus = assay: Dose normalized AUC in rat at 30 mg/kg, po; assay type: ADME, organism-based; set-up: dose 30 mg/kg, route oral; details: in vivo
Enterococcus faecalis = assay: Antibacterial activity against Enterococcus faecalis ATCC 29212 by CLSI method; assay type: functional; outline: as §1
Staphylococcus aureus [1] = assay: Antibacterial activity against Staphylococcus aureus ATCC 29213 by CLSI method in presence of human 50% serum; assay type: functional; outline: as §1
Staphylococcus aureus [2] = assay: Antibacterial activity against Staphylococcus aureus ATCC 29213 by CLSI method; assay type: functional; outline: as §1
Streptococcus pneumoniae = assay: Antibacterial activity against Streptococcus pneumoniae ATCC 10015 by CLSI method; assay type: functional; outline: as §1
[3] = Drug metabolism in human liver S9 fractions assessed as compound formation treated with 30 uM 1-Ethyl-3-(5-(5-fluoropyridin-3-yl)-7-(pyrimidin-2-yl)-1H-benzo-[d]imidazol-2-yl)urea for 1 hr; assay type: ADME, subcellular, Liver S9 fraction; details: s9, 1 h
Liver microsome [4] = assay: Drug metabolism in rat liver microsomes assessed as compound formation treated with 30 uM 1-Ethyl-3-(5-(5-fluoropyridin-3-yl)-7-(pyrimidin-2-yl)-1H-benzo-[d]imidazol-2-yl)urea for 1 hr; assay type: ADME
Liver microsome [5] = assay: Drug metabolism in human liver microsomes assessed as compound formation treated with 30 uM 1-Ethyl-3-(5-(5-fluoropyridin-3-yl)-7-(pyrimidin-2-yl)-1H-benzo-[d]imidazol-2-yl)urea for 1 hr; assay type: ADME
[6] = Drug metabolism in monkey liver microsomes assessed as compound formation treated with 30 uM 1-Ethyl-3-(5-(5-fluoropyridin-3-yl)-7-(pyrimidin-2-yl)-1H-benzo-[d]imidazol-2-yl)urea for 1 hr; assay type: ADME, Macaca mulatta; details: rhesus monkey
[7] = Inhibition of Staphylococcus aureus DNA topoisomerase-4 C2E2 using pBR322 plasmid DNA as substrate by coupled enzyme reaction assay
Haemophilus influenzae = assay: Antibacterial activity against Haemophilus influenzae ATCC 49247 by CLSI method; assay type: functional; outline: as §1
DNA gyrase = DNA gyrase (Escherichia coli, UniProt P0AES4+P0AES6); assay: Inhibition of […] Escherichia coli DNA gyrase A2B2 using pBR322 plasmid DNA as substrate by coupled enzyme reaction assay; assay type: protein-complex assay
Cytochrome P450 1A2 = molecular target: T1, Cytochrome P450 1A2 (Homo sapiens, UniProt P05177); assay: Drug metabolism in recombinant CYP1A2 (unknown origin) assessed as compound formation treated with 10 uM 1-Ethyl-3-(5-(5-fluoropyridin-3-yl)-7-(pyrimidin-2-yl)-1H-benzo-[d]imidazol-2-yl)urea for 30 mins; details: recombinant enzyme, 0.5 h
T1 sequence (P05177 whole entry): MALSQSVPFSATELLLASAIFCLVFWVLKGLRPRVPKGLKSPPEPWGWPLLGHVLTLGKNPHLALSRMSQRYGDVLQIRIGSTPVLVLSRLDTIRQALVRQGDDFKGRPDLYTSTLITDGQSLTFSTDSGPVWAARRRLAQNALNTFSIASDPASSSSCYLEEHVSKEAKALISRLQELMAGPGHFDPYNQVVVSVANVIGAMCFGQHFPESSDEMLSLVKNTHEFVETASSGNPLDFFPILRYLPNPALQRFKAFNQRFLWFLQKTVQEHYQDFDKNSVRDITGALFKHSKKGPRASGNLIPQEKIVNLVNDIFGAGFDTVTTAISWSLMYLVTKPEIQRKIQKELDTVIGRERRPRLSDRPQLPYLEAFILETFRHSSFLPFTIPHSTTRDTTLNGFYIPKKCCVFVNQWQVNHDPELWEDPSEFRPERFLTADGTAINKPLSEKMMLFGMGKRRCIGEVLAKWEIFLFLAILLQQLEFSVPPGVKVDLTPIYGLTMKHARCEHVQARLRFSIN

Cytochrome P450 3A4 = Cytochrome P450 3A4 (Homo sapiens, UniProt P08684); assay: Drug metabolism in recombinant CYP3A4 (unknown origin) assessed as compound formation treated with 1 uM 1-Ethyl-3-(5-(5-fluoropyridin-3-yl)-7-(pyrimidin-2-yl)-1H-benzo-[d]imidazol-2-yl)urea for 30 mins; assay type: ADME; details: recombinant enzyme, 0.5 h, in the assay text read “10 uM” for “1 uM”
Sequence of Cytochrome P450 3A4 (P08684 whole entry): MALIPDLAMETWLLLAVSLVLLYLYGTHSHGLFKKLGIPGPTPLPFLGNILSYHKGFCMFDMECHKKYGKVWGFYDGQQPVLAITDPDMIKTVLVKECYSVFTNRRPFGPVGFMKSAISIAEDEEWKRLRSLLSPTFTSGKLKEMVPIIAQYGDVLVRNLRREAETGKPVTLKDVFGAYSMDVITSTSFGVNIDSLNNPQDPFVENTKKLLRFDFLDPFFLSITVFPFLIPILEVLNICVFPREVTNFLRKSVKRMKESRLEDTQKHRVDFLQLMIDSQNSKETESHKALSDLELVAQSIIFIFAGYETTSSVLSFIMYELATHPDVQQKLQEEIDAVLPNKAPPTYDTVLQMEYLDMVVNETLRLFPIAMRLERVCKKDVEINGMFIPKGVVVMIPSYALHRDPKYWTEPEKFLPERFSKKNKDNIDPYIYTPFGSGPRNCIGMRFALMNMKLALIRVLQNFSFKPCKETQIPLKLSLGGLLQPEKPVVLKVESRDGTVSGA
Outline: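 Parent at 1 and 10 μM was incubated with individual recombinant CYP supersomes, with and without NADPH, for 0, 15 and 30 min. Formation of the imine metabolite was quantified by LC-MS/MS.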

Cytochrome P450 2D6 = Cytochrome P450 2D6 (Homo sapiens, UniProt P10635); assay: Drug metabolism in recombinant CYP2D6 (unknown origin) assessed as compound formation treated with 10 uM 1-Ethyl-3-(5-(5-fluoropyridin-3-yl)-7-(pyrimidin-2-yl)-1H-benzo-[d]imidazol-2-yl)urea for 30 mins; details: recombinant enzyme, 0.5 h
Sequence of Cytochrome P450 2D6 (P10635 whole entry): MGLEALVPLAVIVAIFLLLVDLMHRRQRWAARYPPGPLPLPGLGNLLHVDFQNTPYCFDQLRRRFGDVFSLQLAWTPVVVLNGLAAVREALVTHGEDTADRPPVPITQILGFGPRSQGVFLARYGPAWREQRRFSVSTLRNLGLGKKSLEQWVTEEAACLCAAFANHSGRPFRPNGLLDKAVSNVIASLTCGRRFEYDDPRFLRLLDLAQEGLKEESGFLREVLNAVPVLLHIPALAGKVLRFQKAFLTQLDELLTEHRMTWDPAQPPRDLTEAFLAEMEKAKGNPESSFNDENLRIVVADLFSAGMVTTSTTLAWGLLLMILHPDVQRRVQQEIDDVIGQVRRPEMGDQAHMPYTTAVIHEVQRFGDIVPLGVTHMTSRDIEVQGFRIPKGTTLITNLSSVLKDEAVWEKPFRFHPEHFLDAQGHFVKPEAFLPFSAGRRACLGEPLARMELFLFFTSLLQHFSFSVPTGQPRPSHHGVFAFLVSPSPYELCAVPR

Row | Compound | MIC (Enterococcus faecium) [µg/mL] | AUC/dose (Rattus norvegicus) [microg.hr/mL per mg/kg] | MIC (Enterococcus faecalis) [µg/mL] | MIC (Staphylococcus aureus [1]) [µg/mL] | MIC (Staphylococcus aureus [2]) [µg/mL] | MIC (Streptococcus pneumoniae) [µg/mL] | other results
1 | CCNC(=O)Nc1nc2cc(-c3ccc(C(O)CC)nc3)c(F)c(-n3cccn3)c2[nH]1 (stereo not given) | 0.25 (≈ 0.59 µM) | 7.2 | 0.125 (≈ 0.295 µM) | 2 | 0.063 (≈ 0.149 µM) | 0.032 (≈ 0.0756 µM) | 
2 | O=C(Nc1nc2cc(-c3cncc(F)c3)cc(-c3ncccn3)c2[nH]1)NC1CO1 (stereo not given) |  |  |  |  |  |  | Drug metabolism [3]: metabolite_detected; Drug metabolism (Liver microsome [4]): metabolite_detected; Drug metabolism (Liver microsome [5]): metabolite_detected; Drug metabolism [6]: metabolite_detected
3 | CCNC(=O)Nc1nc2cc(-c3cnc(C(C)(C)O)nc3)cc(-c3ncccc3F)c2[nH]1 |  |  | 0.032 (≈ 0.0735 µM) | 0.25 | 0.031 (≈ 0.0712 µM) | ≤ 0.008 | Ki [7]: < 6 nM; MIC (Haemophilus influenzae): 1 µg/mL (≈ 2.3 µM); Ki (DNA gyrase): < 4 nM
4 | CCNC(=O)Nc1nc2cc(-c3ccc(CN4CCOCC4)nc3)c(F)c(-n3cccn3)c2[nH]1 | 0.5 (≈ 1.08 µM) | 13.8 | 0.125 (≈ 0.269 µM) | 1 | 0.25 (≈ 0.538 µM) | 0.016 (≈ 0.0344 µM) | 
5 | CCNC(=O)Nc1nc2cc(-c3ccc([C@@H](O)CC)nc3)c(F)c(-n3cccn3)c2[nH]1 | 0.5 (≈ 1.18 µM) | 8.4 | 0.063 (≈ 0.149 µM) | 1 | 0.063 (≈ 0.149 µM) | 0.016 (≈ 0.0378 µM) | 
6 | CCNC(=O)Nc1nc2cc(-c3ccc(C(C)O)nc3)c(F)c(-n3cccn3)c2[nH]1 (stereo not given) | 0.5 (≈ 1.22 µM) |  | 0.125 (≈ 0.305 µM) | 3 | 0.125 (≈ 0.305 µM) | 0.032 (≈ 0.0782 µM) | 
7 | C=CNC(=O)Nc1nc2cc(-c3cncc(F)c3)cc(-c3ncccn3)c2[nH]1 |  |  |  |  |  |  | Drug metabolism [3]: metabolite_detected; Drug metabolism (Liver microsome [4]): metabolite_detected; Drug metabolism (Liver microsome [5]): metabolite_detected; Drug metabolism [6]: metabolite_detected
8 | CCNC(=O)Nc1nc2cc(-c3cnc(C(C)(C)O)nc3)cc(C3CCCO3)c2[nH]1 (racemic) | 0.5 (≈ 1.22 µM) | 5.5 | 0.25 (≈ 0.609 µM) | 0.5 | 0.25 (≈ 0.609 µM) | 0.032 (≈ 0.078 µM) | 
9 | CCCC(=O)Nc1nc2cc(-c3cncc(F)c3)cc(-c3ncccn3)c2[nH]1 |  |  |  | > 8 | > 8 |  | 
10 | CCNC(=O)Nc1nc2cc(-c3cccnc3)cc(-c3ncccc3F)c2[nH]1 |  |  | 0.016 (≈ 0.0425 µM) | 1 | 0.031 (≈ 0.0824 µM) | ≤ 0.008 | MIC (Haemophilus influenzae): 1 µg/mL (≈ 2.66 µM); Ki (DNA gyrase): 6 nM
11 | CCNC(=O)Nc1nc2cc(-c3ccc(C(C)(C)O)nc3)cc(C3CCCO3)c2[nH]1 (racemic) | 1 (≈ 2.44 µM) | 2.6 | 0.25 (≈ 0.611 µM) | 2 | 0.5 (≈ 1.22 µM) | 0.063 (≈ 0.154 µM) | 
12 | CCNC(=O)Nc1nc2cc(-c3cnc(C(C)(C)O)nc3)c(F)c([C@@H]3CCCO3)c2[nH]1 | 2 (≈ 4.67 µM) |  | 0.5 (≈ 1.17 µM) | 4 | 0.5 (≈ 1.17 µM) | 0.25 (≈ 0.583 µM) | 
13 | CCNC(=O)Nc1nc2c(-n3cccn3)cc(-c3cccnc3)cc2[nH]1 |  | 5.7 | 0.063 (≈ 0.181 µM) | 4 | 0.25 (≈ 0.72 µM) | 0.016 (≈ 0.0461 µM) | 
14 | CCNC(=O)Nc1nc2cc(-c3ccc(CN4CCOCC4)nc3)c(F)c(-n3cc(C)cn3)c2[nH]1 | 0.25 (≈ 0.522 µM) | 1.9 | 0.063 (≈ 0.132 µM) | 0.5 | 0.063 (≈ 0.132 µM) | 0.016 (≈ 0.0334 µM) | 
15 | CCNC(=O)Nc1nc2cc(-c3cnc(C(C)(C)O)nc3)c(F)c(C3CCCO3)c2[nH]1 (racemic) | 0.5 (≈ 1.17 µM) |  | 0.125 (≈ 0.292 µM) | 0.5 | 0.063 (≈ 0.147 µM) | 0.032 (≈ 0.0747 µM) | 
16 | CCNC(=O)Nc1nc2cc(-c3cccnc3)cc(C3CCCO3)c2[nH]1 (racemic) |  |  | 0.25 (≈ 0.711 µM) | 4 | 1 (≈ 2.85 µM) | 0.125 (≈ 0.356 µM) | 
17 | CCNC(=O)Nc1nc2cc(-c3cnc(C(C)(C)O)nc3)cc([C@H]3CCCO3)c2[nH]1 | 0.5 (≈ 1.22 µM) | 4.3 | 0.063 (≈ 0.153 µM) | 0.25 | 0.125 (≈ 0.305 µM) | 0.032 (≈ 0.078 µM) | 
18 | CNCC(=O)Nc1nc2cc(-c3cncc(F)c3)cc(-c3ncccn3)c2[nH]1 | > 8 |  | > 8 | > 8 | > 8 | > 8 | 
19 | CCOC(=O)Nc1nc2cc(-c3cncc(F)c3)cc(-c3ncccn3)c2[nH]1 | 0.016 (≈ 0.0423 µM) |  | 0.016 (≈ 0.0423 µM) | > 8 | 0.016 (≈ 0.0423 µM) | 0.008 (≈ 0.0211 µM) | 
20 | CCNC(=O)Nc1nc2cc(-c3cncnc3)cc(C3CCCO3)c2[nH]1 (racemic) | 1 (≈ 2.84 µM) | 10.5 | 0.5 (≈ 1.42 µM) | 2 | 1 (≈ 2.84 µM) | 0.125 (≈ 0.355 µM) | 
21 | NC(=O)Nc1nc2cc(-c3cncc(F)c3)cc(-c3ncccn3)c2[nH]1 |  |  |  | > 8 | > 8 |  | 
22 | COCC(=O)Nc1nc2cc(-c3cncc(F)c3)cc(-c3ncccn3)c2[nH]1 | 0.032 (≈ 0.0846 µM) |  | 0.032 (≈ 0.0846 µM) | 8 | 0.064 (≈ 0.169 µM) | 0.032 (≈ 0.0846 µM) | 
23 | CCNC(=O)Nc1nc2cc(-c3cnc(C(C)(C)O)nc3)cc([C@@H]3CCCO3)c2[nH]1 | 2 (≈ 4.87 µM) |  | 1 (≈ 2.44 µM) | 2 | 1 (≈ 2.44 µM) | 0.5 (≈ 1.22 µM) | 
24 | CCNC(=O)Nc1nc2cc(-c3ccn(C)c(=O)c3)cc(C3CCCO3)c2[nH]1 (racemic) | 0.25 (≈ 0.655 µM) |  | 0.25 (≈ 0.655 µM) | 0.75 | 0.75 (≈ 1.97 µM) | 0.016 (≈ 0.0419 µM) | 
25 | CCNC(=O)Nc1nc2cc(-c3cccnc3)c(F)c(-n3cccn3)c2[nH]1 |  | 10.8 | 0.063 (≈ 0.172 µM) | 2 | 0.25 (≈ 0.684 µM) | 0.032 (≈ 0.0876 µM) | 
26 | CCNC(=O)Nc1nc2cc(-c3ccc([C@H](O)CC)nc3)c(F)c(-n3cccn3)c2[nH]1 | 0.25 (≈ 0.59 µM) |  | 0.063 (≈ 0.149 µM) | 4 | 0.25 (≈ 0.59 µM) | 0.063 (≈ 0.149 µM) | 
27 | CCNC(=O)Nc1nc2cc(-c3cc(C)n(Cc4ccccn4)c(=O)c3)cc(C3CCCO3)c2[nH]1 (racemic) | 0.25 (≈ 0.529 µM) |  | 0.125 (≈ 0.265 µM) | 0.25 | 0.125 (≈ 0.265 µM) | 0.008 (≈ 0.0169 µM) | 
28 | CCNC(=O)Nc1nc2cc(-c3cc(C)n(Cc4ccccn4)c(=O)c3)c(F)c(-n3cc(C)cn3)c2[nH]1 | 0.032 (≈ 0.0639 µM) | 0.2 | 0.016 (≈ 0.032 µM) | 0.125 | 0.016 (≈ 0.032 µM) | 0.008 (≈ 0.016 µM) | 
29 | CC1NC(=O)Nc2nc3c(-c4ncccn4)cc(-c4cncc(F)c4)cc3n21 (stereo not given) |  |  |  |  |  |  | Drug metabolism [3]: metabolite_detected; Drug metabolism (Cytochrome P450 1A2): metabolite_detected; Drug metabolism (Liver microsome [4]): metabolite_detected; Drug metabolism (Liver microsome [5]): metabolite_detected; Drug metabolism [6]: metabolite_detected; Drug metabolism (Cytochrome P450 3A4): metabolite_detected; Drug metabolism (Cytochrome P450 2D6): metabolite_detected

— ChEMBL document CHEMBL3351508, “Second-generation antibacterial benzimidazole ureas: discovery of a preclinical candidate with reduced metabolic liability” (J Med Chem, 2014)
